Source: PubChem BioAssay
ADAM17 inh – inhibitors of human ADAM17 | hit rate 0.83% among 370,000 | recombinant ADAM17, EDANS/DABCYL FRET peptide cleavage | inhibition, % at 6.95 µM;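 active means inhibition above the mean of compounds lying between control limits plus 3 SD, set per campaign, cut at about 8.5% in these data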;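 further: 0% = DMSO-only wells as the low control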
FAS TE block – FAS thioesterase (human) inhibition | hit rate 0.67% among 360,000 | P49327 | inhibition, % at 15 µM | recombinant FAS-TE, OMFH fluorogenic substrate, fluorescence endpoint;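 active means compounds whose normalised, plate-corrected inhibition of enzyme fluorescence in the single-dose primary screen is 50% or more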;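 further: 0% = DMSO with enzyme and 100% = substrate without enzyme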
SENP1 inh – inhibitors of human SENP1 SUMO protease catalytic domain. inhibition, % at 10 µM. recombinant SENP1 catalytic domain, CyPet-SUMO1-YPet FRET cleavage. Q9P0U3. hit rate 0.21% among 360,000;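 active means inhibition at least 30% at 10 µM, raw YFP signal under a set limit, fluorescence ratio 0.5 to 1.5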;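 further: 0% = enzyme with DMSO and 100% = no enzyme wells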
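system = hSENP1 catalytic domain, recombinant | reagent = SFCypet-SUMO1-SFYpet substrate at 25 nM | doses = one dose per compound, 10 µM, 0.5% DMSO | incubation = enzyme reaction for 50 min at room temperature, dark | measured by = FRET, CFP and YFP emission | controls = no-enzyme low, enzyme-DMSO high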
ADAM10 inh – inhibitors of human ADAM10 | recombinant ADAM10, EDANS/DABCYL FRET peptide cleavage, 3 h | inhibition, % at 7 µM | hit rate 0.62% among 370,000 | AID 720582;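 active means inhibition above a per-campaign cutoff equal to the mean of compounds falling between control-based bounds plus 3 SD, cut at about 20% in these data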;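 further: 0% = DMSO wells while the 100% control is not disclosed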
Target sequence (O14672 214-748 limits assumed): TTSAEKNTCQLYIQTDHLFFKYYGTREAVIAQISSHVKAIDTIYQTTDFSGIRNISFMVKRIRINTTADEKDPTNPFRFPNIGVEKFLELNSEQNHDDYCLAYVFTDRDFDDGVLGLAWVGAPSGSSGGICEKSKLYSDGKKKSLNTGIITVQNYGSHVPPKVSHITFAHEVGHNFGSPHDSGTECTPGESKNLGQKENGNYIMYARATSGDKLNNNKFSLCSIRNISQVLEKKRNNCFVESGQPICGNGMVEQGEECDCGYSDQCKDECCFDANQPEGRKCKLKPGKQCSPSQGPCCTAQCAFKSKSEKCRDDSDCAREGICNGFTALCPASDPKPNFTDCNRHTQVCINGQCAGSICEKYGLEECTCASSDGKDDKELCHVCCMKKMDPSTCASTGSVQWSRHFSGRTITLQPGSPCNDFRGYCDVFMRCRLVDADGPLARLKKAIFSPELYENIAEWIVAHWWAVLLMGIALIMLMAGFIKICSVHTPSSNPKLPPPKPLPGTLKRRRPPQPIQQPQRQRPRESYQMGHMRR
ADAM10 confirm – human ADAM10 inhibition, confirmation; shares compounds with ADAM10 inh; ADAM10 QFRET peptide cleavage, EDANS fluorescence; hit rate 1% among 2,100; inhibition, % at 6.95 µM;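 active means inhibition above about 20% chosen separately for each screening run, limit read from the data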;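 further: 0% = DMSO wells and 100% = marimastat wells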
ADAM17 ctr – ADAM17 inhibition, counter-screen for ADAM10 exosite hits; inhibition, % at 6.95 µM; shares compounds with ADAM10 inh; hit rate 0.5% among 2,100; ADAM17 QFRET peptide cleavage, EDANS fluorescence;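 active means mean triplicate inhibition above the solvent-only control wells' mean plus 3 SD, cut at about 12% in these data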;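 further: 0% = DMSO wells and 100% = marimastat wells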
Starred values were filed as active, the others as inactive; · = not tested or not shown. Shown are actives, neighbours in structure and some others; about 1.9% of the full set was active somewhere.

SMILES | ADAM17 inh | FAS TE block | SENP1 inh | ADAM10 inh | ADAM10 confirm | ADAM17 ctr
Nc1nc(N)c(-c2cccc(C(F)(F)F)c2)c(Cc2cccc(C(F)(F)F)c2)n1 | 15* | 32 | 1 | 37* | 1 | 0
O=C(COC(=O)CCSc1ccccc1Cl)Nc1ccc(F)cc1F | 7 | -3 | 3 | 23* | 2 | 1
O=C(Nc1ccc([N+](=O)[O-])cc1)N1CCc2ccccc2C1 | 7 | 12 | 0 | 22* | -1 | 0
CC(C)C[C@@H](CN1CCCC1CN1C(=S)NC[C@@H]1Cc1ccc(O)cc1)N1C[C@H](Cc2ccc(O)cc2)N(CCc2ccccc2)C1=S (some centres not stated) | 11* | -81 | 0 | 33* | 14 | 3
CCOC(=O)[C@]12CCCCC/C=C\1N(Cc1ccc(OC)cc1)C(=O)[C@H]2CC(=O)NCc1ccc(OC)c(OC)c1 | -2 | · | · | -3 | · | ·
CC(=O)O[C@H]1C=C[C@@H](C#Cc2ccc(C(C)(C)C)cc2)O[C@@H]1COC(=O)Nc1ccccc1 | 0 | · | · | 0 | · | ·
CCOC(=O)CSc1nc(C)cc(C)c1C#N | -14 | -2 | -1 | -34 | · | ·
FC(F)(F)c1ccccc1Cc1c(-c2ccco2)nc2c3ccccc3ccn12 | -12 | · | · | -31 | · | ·
O=C(COC(=O)CCc1c[nH]c2ccccc12)NC(c1ccccc1)c1ccccc1 | 7 | 16 | 1 | 24* | 7 | 2
CCCCC(=O)NC(=S)Nc1ccc(S(=O)(=O)N2CCCC2)cc1 | 1 | 7 | 2 | 72* | 0 | 0
O=S(=O)(NCc1cccc(C(F)(F)F)c1)NCc1ccccc1F | 4 | 22 | -1 | 20* | 1 | 0
CSc1ccccc1NC(=O)C(=O)c1c[nH]c2ccccc12 | 6 | 8 | -1 | 22* | 7 | 2
CCCc1ccc(Oc2cn[nH]c2-c2ccc(O)cc2O)cc1 | 6 | -150 | 1 | 22* | 7 | 2
COc1cc(S(=O)(=O)N2CCOCC2)ccc1NC(=O)COC(=O)CC12CC3CC(CC(C3)C1)C2 | 8 | 33 | 3 | 29* | 2 | 1
C=CCOc1ccc(Br)cc1/C=C1\NC(=S)N(C(C)=O)C1=O | -4 | 1 | -20 | -4 | · | ·
CCOC(=O)C1(C)NC(c2cccs2)C2C(=O)N(c3ccc(C)cc3)C(=O)C21 (configuration not stated) | -1 | 0 | 1 | 0 | · | ·
COc1ccc(NS(=O)(=O)c2ccc3[nH]c(=O)[nH]c3c2)cc1 | 3 | -5 | 4 | 4 | · | ·
CCOC(=O)c1c(NC(=O)C2C3C=CC(C3)C2C(=O)O)sc2c1CCC(CC)C2 (configuration not stated) | 5 | -6 | 1 | 0 | · | ·
CSc1ccc(CN(C)C(=O)c2ccc(S(=O)(=O)Nc3ccccc3)cc2)cc1 | 6 | 13 | 0 | 21* | 1 | 0
COc1ccccc1N1C(=O)S/C(=C\c2cc(C)n(C)c2C)C1=O | 1 | 7 | -51 | 1 | · | ·
COc1ccc(S(=O)(=O)NC(=O)C2(C)CCN2C(=O)Cc2ccccc2Cl)cc1 (configuration not stated) | -1 | -11 | 3 | 86* | 0 | 0
COc1ccc(C2C3=C(N=C4SCC(=O)N42)c2ccccc2CC3)cc1 (configuration not stated) | -7 | 13 | -9 | -25 | · | ·
OC(c1ccc(F)c(F)c1)c1nc(-c2ccc(Cl)cc2)cs1 (configuration not stated) | 7 | 26 | 0 | 20* | 4 | 1
CC(C)C[C@H](NC(=O)c1nc[nH]c1C(=O)NC(c1ccccc1)c1ccccc1)C(=O)OCc1ccccc1 | 7 | 17 | -1 | 23* | 17 | 6
O=C1OCCN1C(=O)[C@H]1[C@H](c2ccccc2)C(c2ccccc2)=NN1c1ccccc1 | -57 | 26 | -44 | -225 | · | ·
O=S(=O)(c1cccc(C(F)(F)F)c1)N1CCC(c2cc(-c3cccc4ccccc34)n[nH]2)CC1 | 5 | 9 | 1 | 14 | · | ·
O=C(NN=C/C=C/c1ccco1)c1cc(-c2ccc(Cl)cc2)n[nH]1 | 1 | · | · | -5 | · | ·
COc1cccc(C(=O)Nc2cc(S(=O)(=O)N3CCOCC3)ccc2N2CCOCC2)c1 | -2 | 3 | 1 | 4 | · | ·
